Source: ChEMBL document CHEMBL2010803, “Novel NSAID 1-acyl-4-cycloalkyl/arylsemicarbazides and 1-acyl-5-benzyloxy/hydroxy carbamoylcarbazides as potential anticancer agents and antioxidants” (Eur J Med Chem, 2012)
Calls of active or inactive are those of the source. The calls are words filed in the database; no cut-off is given here.

Legend:
[1] = system: Radical scavenging activity; experiment: Antioxidant activity assessed as DPPH free radical scavenging activity at 100 uM after 20 mins by spectrophotometric analysis; format: functional
In short: (§1)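 0.05 mM DPPH in absolute ethanol mixed with an equal volume of compound in DMSO (final 100 μM). Shaken and left 20 or 60 min, then absorbance read at 517 nm and percent activity calculated. Three replicates, averaged.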

[2] = Antioxidant activity assessed as inhibition of AAPH-induced linoleic acid lipid peroxidation by measuring conjugated diene hydroperoxide level; format: functional; design: concentration or dose not given beside the values; details: dose or concentration not given here
In short: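 Linoleic acid sodium salt (10 μL of 16 mM) in 0.05 M phosphate buffer pH 7.4 at 37 °C. Oxidation started under air with 50 μL of 40 mM AAPH. Conjugated diene hydroperoxide formation followed as absorbance rise at 234 nm; control contains the same DMSO level. At least triplicate.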

CCRF-CEM = experiment: Cytostatic activity against human CEM cells after 3 days by coulter counter analysis; format: functional, cell-based; details: 72 h
In short: (§2)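 300,000–500,000 cells/ml mixed 1:1 with compound dilutions and incubated at 37 °C for 2 days (L1210) or 3 days (CEM, HeLa). Cell number counted with a Coulter counter; HeLa trypsinized before counting.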

Punta Toro virus = experiment: Antiviral activity against Punta Toro virus infected in african green monkey Vero cells assessed as inhibition of virus-induced cytopathic effect at 0.32 to 100 uM; format: functional, organism-based
In short: (§3)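 Confluent cell cultures were infected with 100 CCID50 of virus in the presence of test compound at 100, 40, 8, 1.6 and 0.32 μM. Cytopathic effect was scored once it was complete in untreated infected controls.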

Human alphaherpesvirus 2 = experiment: Antiviral activity against HSV2 G infected in human lung fibroblast assessed as inhibition of virus-induced cytopathic effect at 0.32 to 100 uM; format: functional, organism-based; details: strain G; in short: as §3
Influenza B virus = experiment: Antiviral activity against Influenza B virus infected in MDCK cells assessed as inhibition of virus-induced cytopathic effect at 0.32 to 100 uM; format: functional, organism-based
In short: (§4)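 Confluent MDCK monolayers were infected in the presence of the compound at 100, 40, 8, 1.6 and 0.32 μM. Viral cytopathicity was scored once it was complete in untreated infected control cultures.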

Influenza A virus [3] = experiment: Antiviral activity against Influenza A virus H3N2 infected in MDCK cells assessed as inhibition of virus-induced cytopathic effect at 0.32 to 100 uM; format: functional, organism-based; in short: as §4
[4] = system: Vesicular stomatitis virus; experiment: Antiviral activity against VSV infected in human lung fibroblast assessed as inhibition of virus-induced cytopathic effect at 0.32 to 100 uM; format: functional, organism-based
Feline coronavirus = experiment: Antiviral activity against Feline coronavirus infected in feline CRFK cells assessed as inhibition of virus-induced cytopathic effect at 0.32 to 100 uM; format: functional, organism-based; in short: as §3
Human alphaherpesvirus 1 = experiment: Antiviral activity against HSV1 KOS infected in human lung fibroblast assessed as inhibition of virus-induced cytopathic effect at 0.32 to 100 uM; format: functional, organism-based; in short: as §3
[5] = system: Human immunodeficiency virus 1; experiment: Antiviral activity against HIV1 3B infected in human CEM cells assessed as inhibition of virus-induced CEM giant cell formation at 0.32 to 100 uM after 4 days; format: functional, organism-based; details: CCRF-CEM
In short: (§5)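 CEM cells (~3 × 10^5 cells/cm³) exposed to 100 CCID50/ml of virus and seeded into wells holding compound dilutions. Incubated 4 days at 37 °C, then giant cell formation examined microscopically.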

Influenza A virus [6] = experiment: Antiviral activity against Influenza A virus H1N1 infected in MDCK cells assessed as inhibition of virus-induced cytopathic effect at 0.32 to 100 uM; format: functional, organism-based; in short: as §4
MCF7 = experiment: Cytostatic activity against human MCF7 cells after 72 hrs by MTT assay; format: functional, cell-based; details: MCF7, 72 h
In short: (§6)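 Monolayers in DMEM with 10% FBS, 2 mM L-glutamine and penicillin/streptomycin, 37 °C, 5% CO2. Seeded at 1–3 × 10^4 cells/ml, then compound added in tenfold dilutions (10⁻⁸–10⁻⁴ M) for 72 h. MTT read at 570 nm; percent growth taken against time-zero and untreated controls. IC50 by linear regression; quadruplicate, at least two experiments.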

[7] = system: Mammalian orthoreovirus 1; experiment: Antiviral activity against Reovirus-1 infected in african green monkey Vero cells assessed as inhibition of virus-induced cytopathic effect at 0.32 to 100 uM; format: functional, organism-based; in short: as §3
[8] = system: Human immunodeficiency virus 2; experiment: Antiviral activity against HIV2 ROD infected in human CEM cells assessed as inhibition of virus-induced CEM giant cell formation at 0.32 to 100 uM after 4 days; format: functional, organism-based; details: ISOLATE ROD, CCRF-CEM; in short: as §5
[9] = system: Vesicular stomatitis virus; experiment: Antiviral activity against Vesicular stomatitis virus infected in human cervix carcinoma cells assessed as inhibition of virus-induced cytopathic effect at 0.32 to 100 uM; format: functional, organism-based
In short: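 Confluent human cervix carcinoma (HeLa) cultures received 100 CCID50 of VSV together with the compound at 100, 40, 8, 1.6 or 0.32 μM. Cytopathicity was read at the point of full CPE in infected, untreated control wells.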

HeLa = experiment: Cytostatic activity against human HeLa cells after 3 days by coulter counter analysis; format: functional, cell-based; details: 72 h; in short: as §2
Vaccinia virus = experiment: Antiviral activity against Vaccinia virus infected in human lung fibroblast assessed as inhibition of virus-induced cytopathic effect at 0.32 to 100 uM; format: functional, organism-based; details: Orthopoxvirus vaccinia
Glycine max = experiment: Inhibition of soybean LOX assessed as conversion of sodium linoleate to 13- hydroperoxylinoleic acid at 100 uM
Sindbis virus = experiment: Antiviral activity against Sindbis virus infected in african green monkey Vero cells assessed as inhibition of virus-induced cytopathic effect at 0.32 to 100 uM; format: functional, organism-based; in short: as §3
NCI-H460 = experiment: Cytostatic activity against human NCI-H460 cells after 72 hrs by MTT assay; format: functional, cell-based; details: NCI-H460, 72 h; in short: as §6
[10] = system: Respiratory syncytial virus; experiment: Antiviral activity against RSV infected in human cervix carcinoma cells assessed as inhibition of virus-induced cytopathic effect at 0.32 to 100 uM; format: functional, organism-based; in short: as §3
L1210 = experiment: Cytostatic activity against mouse L1210 cells after 2 days by coulter counter analysis; format: functional, cell-based; details: L1210, 48 h; in short: as §2
Human respirovirus 3 = experiment: Antiviral activity against Parainfluenza virus 3 infected in african green monkey Vero cells assessed as inhibition of virus-induced cytopathic effect at 0.32 to 100 uM; format: functional, organism-based; in short: as §3
Coxsackievirus B4 [11] = experiment: Antiviral activity against Coxsackievirus B4 infected in human cervix carcinoma cells assessed as inhibition of virus-induced cytopathic effect at 0.32 to 100 uM; format: functional, organism-based; in short: as §3
Coxsackievirus B4 [12] = experiment: Antiviral activity against Coxsackievirus B4 infected in african green monkey Vero cells assessed as inhibition of virus-induced cytopathic effect at 0.32 to 100 uM; format: functional, organism-based; in short: as §3
HCT-116 = experiment: Cytostatic activity against human HCT116 cells after 72 hrs by MTT assay; format: functional, cell-based; details: HCT-116, 72 h; in short: as §6
Felid alphaherpesvirus 1 = experiment: Antiviral activity against Feline herpesvirus infected in feline CRFK cells assessed as inhibition of virus-induced cytopathic effect at 0.32 to 100 uM; format: functional, organism-based; in short: as §3
[13] = system: Radical scavenging activity; experiment: Antioxidant activity assessed as DPPH free radical scavenging activity at 100 uM after 60 mins by spectrophotometric analysis; format: functional; in short: as §1

SMILES	Activity [1]	inhibition [2] [%]	IC50 (CCRF-CEM) [µM]	inhibition (Punta Toro virus)	inhibition (Human alphaherpesvirus 2)	inhibition (Influenza B virus)	inhibition (Influenza A virus [3])	inhibition [4]	inhibition (Feline coronavirus)	inhibition (Human alphaherpesvirus 1)	inhibition [5]	inhibition (Influenza A virus [6])	IC50 (MCF7) [µM]	inhibition [7]	inhibition [8]	inhibition [9]	IC50 (HeLa) [µM]	inhibition (Vaccinia virus)	inhibition (Glycine max)	inhibition (Sindbis virus)	further results
CC(C)Cc1ccc(C(C)C(=O)NNC(=O)NCCc2ccccc2)cc1 (centres undefined)	inactive	33	148	inactive	inactive	inactive	inactive	inactive	inactive	inactive	inactive	inactive	23	inactive	inactive	inactive	≥ 250	inactive	inactive	inactive	IC50 (NCI-H460): 51 µM; inhibition [10]: inactive; IC50 (L1210): 180 µM; inhibition (Human respirovirus 3): inactive; inhibition (Coxsackievirus B4 [11]): inactive; inhibition (Coxsackievirus B4 [12]): inactive; IC50 (HCT-116): 26 µM; inhibition (Felid alphaherpesvirus 1): inactive; Activity [13]: inactive
NNC(=O)NOCc1ccccc1	6%	36	> 250	inactive	inactive	inactive	inactive	inactive	inactive	inactive	inactive	inactive	> 100	inactive	inactive	inactive	> 250	inactive	inactive	inactive	IC50 (NCI-H460): > 100 µM; inhibition [10]: inactive; IC50 (L1210): > 250 µM; inhibition (Human respirovirus 3): inactive; inhibition (Coxsackievirus B4 [11]): inactive; inhibition (Coxsackievirus B4 [12]): inactive; IC50 (HCT-116): > 100 µM; inhibition (Felid alphaherpesvirus 1): inactive; Activity [13]: 14%
CC(C)Cc1ccc(C(C)C(=O)NNC(=O)NC2CCCCC2)cc1 (centres undefined)	inactive	33	53	inactive	inactive	inactive	inactive	inactive	inactive	inactive	inactive	inactive	19	inactive	inactive	inactive	69	inactive	inactive	inactive	IC50 (NCI-H460): 35 µM; inhibition [10]: inactive; IC50 (L1210): 30 µM; inhibition (Human respirovirus 3): inactive; inhibition (Coxsackievirus B4 [11]): inactive; inhibition (Coxsackievirus B4 [12]): inactive; IC50 (HCT-116): 28 µM; inhibition (Felid alphaherpesvirus 1): inactive; Activity [13]: inactive
O=C(NNC(=O)n1nnc2ccccc21)NOCc1ccccc1	85%	31	> 250	inactive	inactive	inactive	inactive	inactive	inactive	inactive	inactive	inactive	> 100	inactive	inactive	inactive	> 250	inactive	inactive	inactive	IC50 (NCI-H460): > 100 µM; inhibition [10]: inactive; IC50 (L1210): > 250 µM; inhibition (Human respirovirus 3): inactive; inhibition (Coxsackievirus B4 [11]): inactive; inhibition (Coxsackievirus B4 [12]): inactive; IC50 (HCT-116): > 100 µM; inhibition (Felid alphaherpesvirus 1): inactive; Activity [13]: 85%
CC(C(=O)NNC(=O)NO)c1cccc(Oc2ccccc2)c1 (centres undefined)	39%	22	183	inactive	inactive	inactive	inactive	inactive	inactive	inactive	inactive	inactive	> 100	inactive	inactive	inactive	≥ 250	inactive	3%	inactive	IC50 (NCI-H460): > 100 µM; inhibition [10]: inactive; IC50 (L1210): 125 µM; inhibition (Human respirovirus 3): inactive; inhibition (Coxsackievirus B4 [11]): inactive; inhibition (Coxsackievirus B4 [12]): inactive; IC50 (HCT-116): > 100 µM; inhibition (Felid alphaherpesvirus 1): inactive; Activity [13]: 66%
CC(C)Cc1ccc(C(C)C(=O)NNC(=O)NOCc2ccccc2)cc1 (centres undefined)	inactive	100	≥ 250	inactive	inactive	inactive	inactive	inactive	inactive	inactive	inactive	inactive	50	inactive	inactive	inactive	178	inactive	inactive	inactive	IC50 (NCI-H460): > 100 µM; inhibition [10]: inactive; IC50 (L1210): 192 µM; inhibition (Human respirovirus 3): inactive; inhibition (Coxsackievirus B4 [11]): inactive; inhibition (Coxsackievirus B4 [12]): inactive; IC50 (HCT-116): 76 µM; inhibition (Felid alphaherpesvirus 1): inactive; Activity [13]: inactive
